In brackets after ≈: the same amount, converted by molar mass.
Assays:
[1] = Ratio of CA4 aqueous solubility to test compound aqueous solubility; format: physicochemical; conditions: buffer
HT-29 [2] = assay: […] for human HT-29 cells assessed as reduction in cell viability after 72 hrs by MTT assay; format: functional
How it was run: (§1)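 HT29 cells were cultured in RPMI-1640 with glutamine and 10% FBS, seeded at 2000–7500 cells/well, and exposed for 72 h to drug in DMSO (final DMSO <0.1%). MTT was added at 0.83 mg mL−1 final and incubated overnight, then cells were lysed in SDS/HCl and read at 570 nm. Survival was expressed as percent of drug-free control; five replicate wells.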

[3] = Toxicity in ip dosed DBA/2 mouse assessed as reduction in 15% body weight administered as daily dose for 3 days; format: organism-based; conditions: in vivo
How it was run: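 Adult male DBA/2 mice were dosed i.p. at 10 mL kg−1, with 5 per group. Controls (n = 8) received saline. MTD was the dose allowing 15% median body-weight loss with no toxic deaths or marked change in general signs within 3 days.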

[4] = Cytotoxicity against HEK293FT cells expressing GLUT1 assessed as reduction in cell viability up to 20 uM; format: cell-based; conditions: human
Mus musculus = assay: Ratio of compound MTD to CA4 MTD in ip dosed DBA/2 mouse assessed as reduction in 15% body weight administered as daily dose for 3 days; format: ADME, organism-based; conditions: in vivo, 72 h
HT-29 [5] = assay: Cytotoxicity against human HT-29 cells assessed as reduction in cell viability after 72 hrs by MTT assay; format: functional, cell-based; conditions: HT-29, 72 h; how it was run: as §1
[6] = Cytotoxicity against HEK293FT cells assessed as reduction in cell viability up to 20 uM; format: cell-based; conditions: human
[7] = Aqueous solubility of the compound after 1 hrs by HPLC-UV method; format: physicochemical; conditions: deionized water
How it was run: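 Shaken in tubes at 25 °C for 1 h, protected from light, then filtered through 0.2 μm filters; filtrate diluted in deionized water and quantified by reversed-phase HPLC-UV (C18 column, room temperature, methanol/water 70:30 v/v, 1.0 mL min−1).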

Row | Compound | Ratio [1] | Ratio IC50 (HT-29 [2]) | MTD at 72 h [3] [mg/kg] | Activity [4] | Ratio (Mus musculus) | IC50 (HT-29 [5]) [µM] | Activity [6] | solubility at 1 h [7] [µg/mL]
1 | COc1ccc(/C=C\c2cc(OC)c(OC)c(OC)c2)cc1O[C@H]1O[C@H](CO)[C@@H](O)[C@H](O)[C@@H]1O | 1963 | 15.89 | 400 | Toxic | 16 | 11.4 | Toxic | 5890 (≈ 12.3 mM)
2 | COc1ccc(/C=C\c2cc(OC)c(OC)c(OC)c2)cc1O[C@@H]1O[C@H](CO)[C@H](O)[C@H](O)[C@H]1O | 853 | 54.61 | 550 | Toxic | 34 | 39.3 | Toxic | 2560 (≈ 5.35 mM)
